Reference: ChEMBL document CHEMBL3797096, “Synthesis and in vitro evaluation of (R), (S) and (R/S)-2-hexyne-1,4-diol, a natural product produced by fungus Clitocybe catinus, and related analogs as potential anticancer agents” (Bioorg Med Chem Lett, 2016)
Activity calls are given as the source filed them. The rule behind the calls is not given here.

Tests used:
HEp-2 = assay: Cytotoxicity against human Hep2 cells after 72 hrs by MTT assay; assay type: functional, cell-based
In short: (§1)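 Colorimetric MTT assay on human tumour cells after 72 h of incubation; values expressed as means (standard deviations), with doxorubicin as positive control.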

K562 [1] = assay: Cytotoxicity against human K562 cells assessed as cell death at 100 ug/ml after 72 hrs by MTT assay; assay type: functional
In short: (§2)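 Single-concentration colorimetric MTT screen of test compounds at a fixed final concentration. Incubation was 72 h, and the read-out was growth inhibition of the tumour cell lines. Values are given as means with standard deviations. Doxorubicin served as the positive control.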

[2] = Cytotoxicity against human HL60 cells assessed as cell death at 100 ug/ml after 72 hrs by MTT assay; assay type: functional, HL-60; in short: as §2
NCI-H292 [3] = assay: Cytotoxicity against human NCI-H292 cells after 72 hrs by MTT assay; assay type: functional, cell-based; in short: as §1
K562 [4] = assay: Cytotoxicity against human K562 cells after 72 hrs by MTT assay; assay type: functional, cell-based; in short: as §1
MCF7 [5] = assay: Cytotoxicity against human MCF7 cells assessed as cell death at 100 ug/ml after 72 hrs by MTT assay; assay type: functional; in short: as §2
MCF7 [6] = assay: Cytotoxicity against human MCF7 cells after 72 hrs by MTT assay; assay type: functional, cell-based; in short: as §1
RAW264.7 = assay: Cytotoxicity against mouse RAW264.7 cells at 100 ug/ml after 72 hrs by MTT assay; assay type: cell-based; conditions: raw264.7, 72 h
In short: (§3)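 Single-concentration screen of mouse cells at 100 µg/mL final concentration. Viability read by colorimetric MTT assay after 72 h of incubation; percent growth inhibition given as means (standard deviations); doxorubicin as positive control.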

HL-60 = assay: Cytotoxicity against human HL60 cells after 72 hrs by MTT assay; assay type: functional, cell-based; in short: as §1
[7] = Cytotoxicity against human Hep2 cells assessed as cell death at 100 ug/ml after 72 hrs by MTT assay; assay type: functional, HEp-2; in short: as §2
NCI-H292 [8] = assay: Cytotoxicity against human NCI-H292 cells assessed as cell death at 100 ug/ml after 72 hrs by MTT assay; assay type: functional; in short: as §2
J774.A1 = assay: Cytotoxicity against mouse J774.A1 cells at 100 ug/ml after 72 hrs by MTT assay; assay type: cell-based; conditions: j774.a1, 72 h; in short: as §3

Structure (SMILES)	TGI (HEp-2)	Activity (K562 [1]) [%]	Activity [2] [%]	TGI (NCI-H292 [3])	TGI (K562 [4])	Activity (MCF7 [5]) [%]	TGI (MCF7 [6])	Activity (RAW264.7) [%]	TGI (HL-60)	Activity [7] [%]	Activity (NCI-H292 [8]) [%]	Activity (J774.A1) [%]
CCCC(O)C#CCO (stereo unspecified)	Active	100	100	Active	Active	100	Active	100	Active	100	100	100
CCC(O)C#CCCO (stereo unspecified)	–	0	5.1	–	–	34.3	–	6.1	–	12.9	15.5	42.6
CC(O)C#CCCO (stereo unspecified)	–	25.1	0	–	–	17.8	–	9.4	–	2.2	0.3	16.5
CC(C)C(O)C#CC(C)(C)O (stereo unspecified)	–	9.7	7.3	–	–	40.7	–	0	–	0	21.5	55.3
CC(C)C(O)C#CCO (stereo unspecified)	–	20.9	0	–	–	28.7	–	17.8	–	42.7	69.8	2
CCCCCC(O)C#CCO (stereo unspecified)	Active	100	100	Active	Active	100	Active	100	Active	100	100	100
CC(O)C#CC1(O)CCCCC1 (stereo unspecified)	–	16.7	8.9	–	–	40.8	–	4.2	–	9.3	6.6	57.5
CC(C)C(O)C#CCCO (stereo unspecified)	–	0	0	–	–	54.1	–	17.8	–	85.7	49.9	30.4
OCC#CC(O)c1ccccc1 (stereo unspecified)	–	3.8	29.5	–	–	68.1	–	16	–	28.1	86.9	17.1
CC(O)C#CCO (stereo unspecified)	Active	100	100	Active	Active	100	Active	100	Active	100	100	100
CC[C@H](O)C#CCO	–	27	1.4	–	–	51.6	–	19.5	–	31.3	85	1.7
CC(O)C#CC(O)(c1ccccc1)c1ccccc1 (stereo unspecified)	–	80	96.1	–	–	27.3	–	95	–	84	91	93.1
CC(O)CC#CCO (stereo unspecified)	–	0	11	–	–	0	–	8.5	–	14.8	20.2	60.8
CC(O)CC#CCCO (stereo unspecified)	–	0	9.6	–	–	69.5	–	19.3	–	84.1	71.5	15.7
CC[C@@H](O)C#CCO	–	40.9	12.1	–	–	52.5	–	9.6	–	38.8	55.7	0.2
CCC(C)(O)C#CCO (stereo unspecified)	–	16	13.3	–	–	27.2	–	0	–	0	5	61.2
COc1cccc2c1C(=O)c1c(O)c3c(c(O)c1C2=O)C[C@@](O)(C(=O)CO)C[C@@H]3O[C@H]1C[C@H](N)[C@H](O)[C@H](C)O1 [DOXORUBICIN]	–	91.7	92.9	–	–	74.8	–	96.5	–	79.4	94.1	96
CCC(O)C#CCO (stereo unspecified)	Active	100	100	Active	Active	100	Active	100	Active	100	100	100
